A short description of data set [1]: Half life in pH 1.2 phosphate buffer at 5 uM by HPLC method. It counts as physicochemical. The method, boiled down: (§1)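 Compound dissolved at 5 µM in phosphate buffer (pH 1.2, 6.8 or 7.4), held at 37 °C for 24 h. Aliquots taken at intervals and analysed by HPLC. t1/2 = 0.693/k from linear regression of pseudo-first-order kinetics.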
A short description of data set [2]: Stability of the compound in pH 6.8 phosphate buffer at 5 uM by HPLC method. The class given is physicochemical. The following applies: pH 6.8, 5 µM. The method, boiled down:
as §1

Data set [3] in a line: Half life in pH 7.4 phosphate buffer at 5 uM by HPLC method. The class given is physicochemical. The method, boiled down: as §1
For data set [4], the target named is T1, Organic cation/carnitine transporter 2 (Homo sapiens, UniProt O76082).
T1 sequence (O76082 whole entry): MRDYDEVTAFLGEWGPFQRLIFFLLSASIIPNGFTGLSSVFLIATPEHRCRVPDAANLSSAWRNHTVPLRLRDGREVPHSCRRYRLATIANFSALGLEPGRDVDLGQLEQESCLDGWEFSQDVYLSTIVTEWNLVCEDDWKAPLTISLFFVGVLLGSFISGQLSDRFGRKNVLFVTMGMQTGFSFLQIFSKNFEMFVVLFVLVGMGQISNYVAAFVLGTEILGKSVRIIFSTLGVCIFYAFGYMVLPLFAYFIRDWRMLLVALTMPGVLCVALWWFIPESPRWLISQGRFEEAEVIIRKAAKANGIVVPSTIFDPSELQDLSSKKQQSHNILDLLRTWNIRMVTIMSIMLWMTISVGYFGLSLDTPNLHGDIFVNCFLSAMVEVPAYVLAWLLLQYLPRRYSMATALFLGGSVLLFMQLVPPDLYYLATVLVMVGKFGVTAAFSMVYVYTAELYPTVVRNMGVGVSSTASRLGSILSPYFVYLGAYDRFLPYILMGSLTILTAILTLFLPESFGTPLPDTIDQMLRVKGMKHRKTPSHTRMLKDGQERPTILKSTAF
The data set is described as follows: Ratio of drug transport assessed as OCTN2 transporter mediated cell permeability in human Caco2 cells at 25 uM in absence of L-carnitine to drug transport assessed as OCTN2 transporter mediated cell permeability in human Caco2 cells at 25 uM in presence of L-carnitine. The class given is ADME, cell-based. The following applies: caco-2, 25 µM. The method, boiled down:
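Caco-2 cells seeded at 1.0×10^5 cells/well on 0.4 µm polycarbonate inserts, cultured 21 days in MEM; monolayers with TEER over 250 Ω·cm² used. Compound at 25 µM final in HBSS, added apically, with or without 100 µM L-carnitine, 37 °C. Basolateral samples taken at 15, 30, 45, 60, 90, 120 min. Analysed by UPLC-MS/MS to give Papp. Triplicate runs.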
On the technique in general: Caco-2 cells form a polarised layer with tight junctions and transporters.

Data set [5] concerns the target T2, Organic cation/carnitine transporter 2 (Rattus norvegicus, UniProt O70594).
T2 sequence (O70594 whole entry): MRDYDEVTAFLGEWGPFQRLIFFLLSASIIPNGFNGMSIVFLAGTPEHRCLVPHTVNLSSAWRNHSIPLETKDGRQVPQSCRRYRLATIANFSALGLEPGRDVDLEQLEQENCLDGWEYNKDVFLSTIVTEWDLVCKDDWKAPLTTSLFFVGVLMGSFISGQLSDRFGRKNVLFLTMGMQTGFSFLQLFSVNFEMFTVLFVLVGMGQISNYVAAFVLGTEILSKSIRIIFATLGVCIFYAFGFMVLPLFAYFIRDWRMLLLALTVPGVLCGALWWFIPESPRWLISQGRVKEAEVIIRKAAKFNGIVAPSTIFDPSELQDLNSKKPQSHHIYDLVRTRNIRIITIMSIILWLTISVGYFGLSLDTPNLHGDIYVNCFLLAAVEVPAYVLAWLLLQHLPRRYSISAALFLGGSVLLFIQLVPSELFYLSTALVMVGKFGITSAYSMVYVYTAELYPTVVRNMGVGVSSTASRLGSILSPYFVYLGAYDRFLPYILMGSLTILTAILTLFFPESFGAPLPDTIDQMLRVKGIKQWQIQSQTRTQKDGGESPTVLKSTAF
As to the kind of experiment: Ratio of drug transport assessed as OCTN2 transporter mediated effective permeability in rat jejunum at 76 uM in absence of L-carnitine to drug transport assessed as OCTN2 transporter mediated effective permeability in rat jejunum at 76 uM in presence of L-carnitine. It counts as ADME.

For a further data set, the system named is Caco-2. As to the kind of experiment: Ratio of IC50 for cytotoxicity against human Caco2 cells in presence of L-carnitine to IC50 for cytotoxicity against human Caco2 cells in absence of L-carnitine. The class given is functional.
Data set [6] is described as follows: Tmax in Wistar rat at 50 mg/kg, po administered as single dose by UPLC-MS/MS method. It counts as ADME, organism-based. The following applies: in vivo. The method, boiled down: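 Wistar rats, six per group, single oral dose equivalent to 50 mg/kg gemcitabine; separate group given gemcitabine iv at 7.5 mg/kg. Oral sampling at 5, 10, 15, 30 min and 1, 2, 4, 6, 8, 12, 24 h; iv at 15, 30 min and 2, 4, 8, 12, 24 h. Blood into THU-pretreated heparinized tubes, centrifuged 3000 × g 15 min, plasma at -80 °C. Prodrug and gemcitabine quantified by UPLC-MS/MS. F = AUCpo×Div/AUCiv/Dpo×100%.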

The next data set concerns Heart. The data set is described as follows: Drug uptake in mouse heart at 102 mg/kg, po administered as single dose at 0.5 hrs post dose. It counts as ADME, organism-based. The following applies: in vivo. The method, boiled down: (§2)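 Mice, three per time point, single oral dose of 102 mg/kg (equivalent to 50 mg/kg gemcitabine). Heart, liver, spleen, lung, kidney and brain collected at 0.16, 0.5 and 2 h, rinsed in saline. 0.3 g tissue homogenized 1 min in 1 mL saline, spun 13,000 rpm 4 °C 5 min. Gemcitabine measured in supernatant.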

The test system of the next data set is Spleen. The data set is described as follows: Drug uptake in mouse spleen at 102 mg/kg, po administered as single dose at 2 hrs post dose. The class given is ADME, organism-based. The following applies: in vivo. The method, boiled down:
as §2

The next data set concerns Lung. The data set is described as follows: Drug uptake in mouse lung at 102 mg/kg, po administered as single dose at 2 hrs post dose. It counts as ADME, organism-based. The following applies: in vivo. The method, boiled down: as §2
Data set [7] relates to Mus musculus. As to the kind of experiment: Toxicity in Kunming mouse assessed as […] degeneration in cardiac muscle at 102 mg/kg, po administered once daily for 14 days by hematoxylin/eosin staining based optical microscopic analysis. The class given is organism-based. The following applies: in vivo, 336 h. The method, boiled down: (§3)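 Kunming mice, four per group, dosed orally once daily for 14 days with 102 mg/kg or saline control; body weight recorded every other day. Heart, liver, spleen, lung and kidney fixed in 10% buffered formalin, paraffin-embedded, sectioned, stained with hematoxylin and eosin, and examined by optical microscopy.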

The subject of data set [8] is Mus musculus. The data set is described as follows: Toxicity in Kunming mouse assessed as […] degeneration in spleen at 102 mg/kg, po administered once daily for 14 days by hematoxylin/eosin staining based optical microscopic analysis. It counts as organism-based. The following applies: in vivo, 336 h. The method, boiled down:
as §3

For data set [9], the system named is Mus musculus. As to the kind of experiment: Toxicity in Kunming mouse assessed as inflammatory infiltrates in cardiac muscle at 102 mg/kg, po administered once daily for 14 days by hematoxylin/eosin staining based optical microscopic analysis. It counts as organism-based. The following applies: in vivo, 336 h. The method, boiled down: as §3
The subject of data set [10] is Mus musculus. The data set is described as follows: Toxicity in Kunming mouse assessed as fibrosis in cardiac muscle at 102 mg/kg, po administered once daily for 14 days by hematoxylin/eosin staining based optical microscopic analysis. It counts as organism-based. The following applies: in vivo, 336 h. The method, boiled down: as §3
Data set [11] concerns Mus musculus. As to the kind of experiment: Toxicity in Kunming mouse assessed as fibrosis in lung at 102 mg/kg, po administered once daily for 14 days by hematoxylin/eosin staining based optical microscopic analysis. It counts as organism-based. The following applies: in vivo, 336 h. The method, boiled down: as §3
For data set [12], the target named is T1, Organic cation/carnitine transporter 2. The data set is described as follows: Drug transport assessed as Vmax for OCTN2 transporter mediated drug uptake in human Caco2 cells after 10 mins by Eadie-Hofstee plot method. The class given is ADME, cell-based. The following applies: caco-2, 10 min.

Molecules are shown by their SMILES.

Turning to `C[N+](C)(C)CC(CC(=O)[O-])OC(=O)CCCCC(=O)Nc1ccn([C@@H]2O[C@H](CO)[C@@H](O)C2(F)F)c(=O)n1` (stereo partly specified), the half-life (usually the time needed for the level to fall by half in the phase considered) at 5 µM is 4.4 h in data set [1] and 45.8 h in [3]. In addition, the Stability result in [2] is listed as “Stable”. The Ratio in [4] is 1.6 to 3.6; in data set [5], 11. Further, in the data set with Caco-2, the “Ratio IC50” value stood at 8. For the same compound, the Tmax (commonly the time at which the peak concentration occurs) in data set [6] is 1.3 h. Further, the figures for the Drug uptake entry in the data set on Heart, in the data set with Spleen and in the data set on Lung were “Active”, “Not Active” and “Not Active”, respectively. Further, the Activity result in the data set with Mus musculus [7], with Mus musculus [8], with Mus musculus [9], with Mus musculus [10] and in the data set on Mus musculus [11] was “Non-Toxic” throughout. Also, in [12], the Vmax is given as 0.286 nmol/mg.

For the origin of these results see ChEMBL document CHEMBL4049387, “Combination of l-Carnitine with Lipophilic Linkage-Donating Gemcitabine Derivatives as Intestinal Novel Organic Cation Transporter 2-Targeting Oral Prodrugs” (J Med Chem, 2017).
